In ChEMBL document CHEMBL1123757, “Selective thromboxane synthetase inhibitors and antihypertensive agents. New derivatives of 4-hydrazino-5H-pyridazino[4,5-b]indole, 4-hydrazinopyridazino[4,5-a]indole, and related compounds” (J Med Chem, 1987):

Test: Effect on thromboxane synthetase activity on in vitro platelet aggregation induced by AA at 10e -5 M expressed as percent increase in PGE-2
Assay type: functional, Homo sapiens
How it was run: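 Human citrated PRP adjusted to 200 000 […], compound at 10^-5 M final in saline/10% ethylene glycol, incubated at 37 °C. Aggregation induced with arachidonic acid 0.6 mM and read by Born absorbance aggregometry. PGE2 and TXB2 in the aggregated samples measured by radioimmunoassay. n = 5.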

Work on `COc1ccc2[nH]c3c(NN)nncc3c2c1.Cl` yielded an Increase of 47%.
